Assay results reported in ChEMBL document CHEMBL1165920, “Structural determinants for the inhibitory ligands of orotidine-5'-monophosphate decarboxylase” (Bioorg Med Chem, 2010).
Active and inactive are the calls of the source. The calls are words filed in the database; no cut-off is given here.

Tests used:
[1] = target: T1, Orotidine 5'-phosphate decarboxylase (Saccharomyces cerevisiae S288c, UniProt P03962); test: Inhibition of Saccharomyces cerevisiae uridine 5'-monophosphate synthase
T1 sequence (P03962 whole entry): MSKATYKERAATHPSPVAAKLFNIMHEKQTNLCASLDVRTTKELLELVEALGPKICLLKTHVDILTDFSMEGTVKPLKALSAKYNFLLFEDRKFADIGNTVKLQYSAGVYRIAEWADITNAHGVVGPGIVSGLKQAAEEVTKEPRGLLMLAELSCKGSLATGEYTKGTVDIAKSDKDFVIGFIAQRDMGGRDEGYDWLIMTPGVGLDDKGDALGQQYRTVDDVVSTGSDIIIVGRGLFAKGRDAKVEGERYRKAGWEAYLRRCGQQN

[2] = target: T1, Orotidine 5'-phosphate decarboxylase; test: Inhibition of Saccharomyces cerevisiae uridine 5'-monophosphate synthase after overnight incubation at room temperature by VP-ITC microcalorimetry
[3] = target: T2, Orotidine phosphate decarboxylase (Plasmodium falciparum) (UniProt Q8T6J6); conditions: 0.5 to 5 mM
T2 sequence (whole entry): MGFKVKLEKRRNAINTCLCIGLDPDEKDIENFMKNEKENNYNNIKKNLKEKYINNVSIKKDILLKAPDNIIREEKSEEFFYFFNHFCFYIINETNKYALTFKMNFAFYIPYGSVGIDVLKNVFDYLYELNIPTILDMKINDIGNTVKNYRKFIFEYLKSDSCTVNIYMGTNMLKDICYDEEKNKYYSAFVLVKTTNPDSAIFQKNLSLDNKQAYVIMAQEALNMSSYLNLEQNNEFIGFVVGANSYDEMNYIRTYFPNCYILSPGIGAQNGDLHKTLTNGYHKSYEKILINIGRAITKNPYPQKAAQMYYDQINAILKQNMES

[4] = target: Orotidine 5'-phosphate decarboxylase (Methanobacterium thermoautotrophicum) (UniProt O26232); test: Competitive inhibition of Methanothermobacter thermautotrophicus uridine 5'-monophosphate synthase after overnight incubation at room temperature by Lineweaver-Burke plot analysis
Orotidine 5'-phosphate decarboxylase (Methanobacterium thermoautotrophicum), sequence (O26232 whole entry, looked up): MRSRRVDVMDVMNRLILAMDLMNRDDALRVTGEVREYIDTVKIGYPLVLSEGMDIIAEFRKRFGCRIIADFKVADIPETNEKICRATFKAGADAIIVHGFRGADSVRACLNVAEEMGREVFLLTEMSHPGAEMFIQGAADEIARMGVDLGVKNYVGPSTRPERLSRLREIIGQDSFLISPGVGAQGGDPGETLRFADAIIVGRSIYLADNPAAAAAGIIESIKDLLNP
In short: (§1)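 Isothermal titration calorimetry with Mt ODCase (final 20 nM). Enzyme stock was kept in 50 mM Tris pH 7.5, 20 mM DTT, 40 mM NaCl overnight at rt. Assay buffer was degassed 50 mM Tris pH 7.5 with 1 mM DTT. Run at 55 °C, started by injecting 5 mM OMP in 50 mM Tris. Inhibitor series spanned 5–40 µM or 0.5–5 mM. Competitive Ki was derived from Ki(app) = Ki(1+[S]/KM).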

[5] = target: Orotidine 5'-phosphate decarboxylase (Methanobacterium thermoautotrophicum, UniProt O26232); test: Inhibition of Methanothermobacter thermautotrophicus uridine 5'-monophosphate synthase after overnight incubation at room temperature by VP-ITC microcalorimetry; in short: as §1
Orotidine 5'-phosphate decarboxylase (Methanobacterium thermoautotrophicum, UniProt O26232), sequence (O26232 whole entry): as the sequence (O26232 whole entry, looked up) above

[6] = Inhibition of Helicobacter pylori uridine 5'-monophosphate synthase after overnight incubation at room temperature by VP-ITC microcalorimetry
In short: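 Reversible inhibition measured by ITC with Hp ODCase (final 60 nM) and 20 µM OMP substrate. Assay buffer was degassed 50 mM Tris pH 7.5 with 1 mM DTT. Inhibitor series were 0.25–1.5 µM or 0.25–2.5 mM. Ki was fitted as competitive from Ki(app) = Ki(1+[S]/KM).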

Ki [1] | SMILES | Ki [2] | inhibition [3] | inhibition [4] | Ki [5] | Ki [6]
0.0088 nM | O=c1cc(O)n([C@@H]2O[C@H](COP(=O)(O)O)[C@@H](O)[C@H]2O)c(=O)[nH]1 | 0.009 nM |  |  |  | 
 | N#Cc1cc(=O)[nH]c(=O)n1[C@@H]1O[C@H](COP(=O)(O)O)[C@@H](O)[C@H]1O |  | Active |  |  | 
 | NC(=O)c1[nH]nc([C@@H]2O[C@H](COP(=O)(O)O)[C@@H](O)[C@H]2O)c1O | 5 nM |  | Active | 6200 nM | 130 nM
